Kir21 block: Kir2.1 (mouse) channel inhibition; P35561; AID 1672; 310,000 tested, 0.85% active; B-score at 10 µM; HEK293-Kir2.1, FluxOR thallium flux fluorescence; active compounds read low;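 active means fluorescence ratio B-score at or below minus 3 SD of library scores, with starting-brightness B-score within 2 SD, cut at about -4.2 in these data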;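 further: channel flux triggered by added potassium and thallium sulfate stimulus; B-score of peak minus minimum fluorescence over baseline after thallium stimulus; more negative B-score means stronger Kir2.1 block with less thallium influx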
Target sequence (P35561 whole entry, looked up): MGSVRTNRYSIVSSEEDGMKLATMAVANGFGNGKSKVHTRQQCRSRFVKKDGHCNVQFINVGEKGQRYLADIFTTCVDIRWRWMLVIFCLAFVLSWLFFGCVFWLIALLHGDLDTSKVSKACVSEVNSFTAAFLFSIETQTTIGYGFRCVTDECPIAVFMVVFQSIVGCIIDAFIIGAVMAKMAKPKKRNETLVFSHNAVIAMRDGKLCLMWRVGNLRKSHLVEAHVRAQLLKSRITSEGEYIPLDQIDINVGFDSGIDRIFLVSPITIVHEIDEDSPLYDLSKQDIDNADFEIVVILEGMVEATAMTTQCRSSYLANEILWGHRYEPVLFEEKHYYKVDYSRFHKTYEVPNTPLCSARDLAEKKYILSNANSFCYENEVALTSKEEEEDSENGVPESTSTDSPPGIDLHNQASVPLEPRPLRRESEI
hERG rescue: compounds protecting human hERG from proarrhythmic drug block; CHO-hERG, FluxOR thallium flux, dofetilide IC70 present; activation (rescue from dofetilide block), less the hit threshold, % at 10 µM; 310,000 tested, 0.51% active; AID 1511;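 active means activation above the mean of controls blocked by dofetilide plus 5 SD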;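 further: thallium influx through hERG after potassium depolarization seen as dye fluorescence rise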
KCNK9 inh: inhibitors of human KCNK9 two-pore domain potassium channel. Q9NPC2. HEK293 KCNK9, FluxOR thallium flux fluorescence; active compounds read low. B-score at 10 µM. 310,000 tested, 1.2% active. AID 488922;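 active means ratio B-score over 3 SD below the library mean, with starting fluorescence within 5 SD of its mean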;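 further: negative B-score means less thallium flux so channel inhibition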
KCNK3 inh: human KCNK3 channel inhibition, primary screen. AID 602410. 340,000 tested, 0.84% active. O14649. B-score at 10 µM. CHO-KCNK3 thallium flux, FluxOR fluorescence; active compounds read low;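 active means B-score under library mean minus 4 SD, starting fluorescence ratio at most library mean plus 5 SD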;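 further: more negative B-score means stronger inhibition of thallium flux through KCNK3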
KCNQ1 act: potentiates or activates the human KCNQ1 potassium channel. CHO-K1 KCNQ1, thallium flux FluxOR fluorescence; active compounds read high. B-score at 10 µM. 310,000 tested, 0.35% active. AID 2648;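 active means fluorescence ratio B-score, a plate-corrected score, at least three library SD, with initial intensity B-score within 5 SD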
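System: Stable KCNQ1 CHO-K1 line | Incubation: 90 min dye loading and 20 min compound exposure, both at room temperature | Measure: Ratio B score | Medium: Assay buffer for compound exposure, DMSO matched across wells | Compound dosing: Single-concentration screen | Probe or stimulus: K+/Tl+ depolarizing stimulus | Measured by: Kinetic FluxOR fluorescence, 10 s baseline plus 110 s post-stimulus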
KCNQ1 inh: human KCNQ1 channel inhibition. P51787. CHO-K1 KCNQ1, FluxOR thallium flux fluorescence; active compounds read high. B-score at 10 µM. 310,000 tested, 1.3% active. AID 2642;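 active means compounds whose thallium flux B-score, printed positive for inhibition, exceeds three library SD while starting fluorescence stays within three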;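 further: channel opened by potassium depolarization with thallium stimulus after 20 min compound exposure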
KCNK9 block conf: human KCNK9 inhibitor confirmation; 4,900 tested, 43% active; HEK293 KCNK9 cells, FluxOR thallium flux fluorescence; inhibition, % at 10 µM; shares compounds with KCNK9 inh; AID 492992;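 active means thallium signal inhibited by more than 5 SD of the compound-free buffer control wells, on both duplicate plates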;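 further: 0% = assay buffer control wells without compound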
Kir2-1 spec: tests whether KCNK9 modulators also affect mouse Kir2.1; shares compounds with KCNK9 inh; Kir2.1 cells, FluxOR thallium flux fluorescence; inhibition, % at 10 µM; 4,900 tested, 4% active; AID 492993;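 active means thallium signal drop more than 5 SD beyond the mean of the no-compound control wells, seen in both duplicate plates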;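 further: signal is fluorescence rise after thallium addition divided by baseline fluorescence; plate controls were assay buffer only for no effect and full block by chlorpromazine control for full effect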
HEK293 Tl ctr: second check of KCNK9 modulator effects in non-induced HEK293 cells | FluxOR thallium flux | 4,900 tested, 40% active | inhibition, % at 10 µM | shares compounds with KCNK9 inh;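 active means thallium signal drop beyond 5 SD of the untreated control mean, on both duplicate plates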;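 further: plate controls were buffer only IC0 wells for no effect and SID17386958 at its maximal inhibitory level for full effect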
Active calls of the source: *; i = inactive; x = not tested or not shown. Compounds with a hit are over-represented: about 3.8% of the library has one in this group of screens.

SMILES	Kir21 block	hERG rescue	KCNK9 inh	KCNK3 inh	KCNQ1 act	KCNQ1 inh	KCNK9 block conf	Kir2-1 spec	HEK293 Tl ctr
CCOc1ccccc1N1CCN(C(=O)c2cc3c(C)cc(C)cc3[nH]2)CC1	-1.1	-6	-8.3*	i	i	i	i	i	i
O=C(c1ccc2c(c1)OCO2)C1CCCN(Cc2c(F)ccc(F)c2F)C1 (stereo unspecified)	-1.1	-6	i	i	i	i	i	i	i
CN(CC(=O)Nc1ccc(F)cc1)C(=O)CCc1nc2sc3c(c2c(=O)[nH]1)CCCC3	1.8	-9	i	i	i	i	x	x	x
C=CCSc1nc2c(c(=N)n1CC=C)C1CCCC1S2 (stereo unspecified)	-0.31	-8	-18*	i	i	i	i	i	36%*
COc1cc(-c2nnc(COc3ccc4ccccc4c3)o2)cc(OC)c1OC	0.31	-10	i	i	i	i	i	i	i
CCc1ccc(C(C)NC(=S)NC2CCCCC2)cc1 (stereo unspecified)	-1	-3	i	i	i	i	x	x	x
Cc1sc(NC(=O)c2ccccc2)c(C(=O)c2ccccc2)c1C	2.3	-10	i	i	i	i	i	i	i
Cc1ccc(S(=O)(=O)N2CCCCC2)cc1NC(=O)COC(=O)Cc1ccc(Cl)cc1	-0.54	-11	i	i	i	i	i	i	i
CN(c1cccc(NC(=O)c2ccc(C(C)(C)C)cc2)c1)S(C)(=O)=O	-0.52	-13	i	i	i	i	x	x	x
O=C(Nc1ccccc1)OC1CCCCc2cccnc21 (stereo unspecified)	-1.3	-10	i	i	i	i	i	i	28%*
COc1ccc2c(CC(=O)NNC(=O)c3ccc(O)cc3)coc2c1	x	x	x	i	x	x	x	x	x
COc1ccc(NC(=O)CNC(c2ccccc2)c2ccccc2)cc1	-0.03	-4	i	i	i	i	x	x	x
COc1ccc(C(=O)NC(=S)Nc2ccc(CN3CCOCC3)cc2)cc1Cl	0.94	-14	i	i	i	i	i	i	i
COc1ccc(Cl)cc1Nc1ncnc2sc(C)c(S(=O)(=O)N3CCC(C)CC3)c12	-1.2	-11	-9.7*	i	i	i	48%*	i	34%*
Cc1nn(-c2ccccc2)c2c1c(C)c(CCC(=O)N1CCOCC1)c(=O)n2C	-1.4	-17	i	i	i	i	i	i	i
CC1CCCC(NC(=O)CSc2cccc[n+]2[O-])C1C (stereo unspecified)	x	x	x	i	x	x	x	x	x
Cc1cccc(N(CC(=O)NCC2CCCO2)C(=O)CCC(=O)Nc2cc(C)on2)c1 (stereo unspecified)	-0.55	-9	i	i	i	i	x	x	x
O=C(O)c1cnc(-c2ccccc2)nc1Sc1ccc(Cl)cc1Cl	1.6	-3	i	i	i	i	i	i	i
C/C(=N/N1CCN(Cc2cccc3ccccc23)CC1)c1ccco1	-0.41	-13	i	i	i	i	i	i	i
c1ccc(C2CCC3(CC2)Oc2ccccc2C2CC(c4cccnc4)=NN23)cc1 (stereo unspecified)	-0.63	-9	-9.3*	x	i	i	50%*	i	41%*
CCOC(=O)c1c(NC(=O)c2nn(CC)cc2Br)c(C#N)nn1-c1ccccc1	-0.53	-9	-9.3*	i	i	i	30%*	i	33%*
COc1cc(/C=C2\SC(=S)N(NS(=O)(=O)c3ccc(C)cc3)C2=O)ccc1O	-0.05	-27	i	i	i	i	x	x	x
COc1ccc(/C=C/C(O)=C2/C(=O)N(C)C3(C)CC2c2ccccc2O3)cc1 (stereo unspecified)	0.69	-12	-10*	i	i	i	41%*	i	30%*
